From ChEMBL document CHEMBL5705886, “GSK1070916, a potent Aurora B/C kinase inhibitor with broad antitumor activity in tissue culture cells and human tumor xenograft models” (Mol Cancer Ther, 2009)
Activity calls are given as the source filed them. No cut-off for these calls is given here.

Columns and labels:
[1] = Toxicity in SCID nude mouse xenografted with human K562 cells assessed as drug tolerance at 100 mg/kg, ip administered once daily for 5 consecutive days with 2 days off scheduled for 3 cycles measured upto 60 days; type: organism-based; settings: in vivo, 1440 h, time < 60 day
[2] = test system: A498; assay: Antiproliferative activity against human A498 cells assessed as inhibition of cell viability measured for 6 to 7 days by cell titer glo assay; type: functional, cell-based
Method in brief: (§1)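 Tumor lines plated in recommended growth media, overnight at 37°C, 5% CO2, then given serial dilutions; a T=0 plate read with CellTiter-Glo at dosing. After 6–7 d of exposure, viability read by CellTiter-Glo luminescence. No-cell wells subtracted, data expressed as % of DMSO control.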

[3] = test system: Rec1; assay: Antiproliferative activity against human REC1 cells assessed as inhibition of cell viability measured for 6 to 7 days by cell titer glo assay; type: functional, cell-based
Method in brief: (§2)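 Cells seeded in recommended growth medium, held overnight at 37°C in 5% CO2, then exposed to serial dilutions of inhibitor for 6–7 d. A time-zero plate was read with CellTiter-Glo at dosing. Luminescent viability read at the end. No-cell wells subtracted as background, data expressed as percent of DMSO control.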

[4] = test system: MDA-MB-453; assay: Antiproliferative activity against human MDA-MB-453 cells assessed as inhibition of cell viability measured for 6 to 7 days by cell titer glo assay; type: functional, cell-based
Method in brief: (§3)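 Cells seeded in recommended growth medium, incubated overnight at 37°C in 5% CO2, then exposed to serial dilutions of inhibitor for 6–7 d. A parallel plate was read with CellTiter-Glo at compound addition as a T=0 value. The luminescent viability readout had no-cell background subtracted and was expressed as % of DMSO control.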

[5] = test system: HL-60; assay: Antitumor activity in human HL-60 cells xenografted in SCID mouse assessed as reduction in tumor growth at 100 mg/kg, ip administered once daily for 5 consecutive days with 2 days off scheduled for 2 cycles measured upto 60 days; type: functional, organism-based; settings: time 60.0 day
[6] = Antiproliferative activity against human Kasumi-2 cells assessed as inhibition of cell viability measured for 6 to 7 days by cell titer glo assay; type: functional, cell-based; method in brief: as §3
[7] = test system: COLO-320-HSR; assay: Antiproliferative activity against human COLO 320HSR cells assessed as inhibition of cell viability measured for 6 to 7 days by cell titer glo assay; type: functional, cell-based; method in brief: as §1
[8] = test system: MOLT-3; assay: Antiproliferative activity against human MOLT-3 cells assessed as inhibition of cell viability measured for 6 to 7 days by cell titer glo assay; type: functional, cell-based; method in brief: as §3
[9] = test system: HN5; assay: Antiproliferative activity against human HN5 cells assessed as inhibition of cell viability measured for 6 to 7 days by cell titer glo assay; type: functional, cell-based; method in brief: as §3
[10] = Antiproliferative activity against human HuNS1 cells assessed as inhibition of cell viability measured for 6 to 7 days by cell titer glo assay; type: functional, cell-based; method in brief: as §3
[11] = test system: COLO 205; assay: Induction of apoptosis in human COLO 205 cells assessed as caspase-3 cleavage at 10 nmol/L incubated for 24 hrs by Western blot analysis; type: functional, cell-based
[12] = test system: DB; assay: Antiproliferative activity against human DB cells assessed as inhibition of cell viability measured for 6 to 7 days by cell titer glo assay; type: functional, cell-based; method in brief: as §1
[13] = test system: NCI-H358; assay: Antiproliferative activity against human NCI-H358 cells assessed as inhibition of cell viability measured for 6 to 7 days by cell titer glo assay; type: functional, cell-based; method in brief: as §3
[14] = test system: RPMI-8226; assay: Antiproliferative activity against human RPMI-8226 cells assessed as inhibition of cell viability measured for 6 to 7 days by cell titer glo assay; type: functional, cell-based; method in brief: as §2
[15] = test system: OVCAR-4; assay: Antiproliferative activity against human OVCAR-4 cells assessed as inhibition of cell viability measured for 6 to 7 days by cell titer glo assay; type: functional, cell-based; method in brief: as §2
[16] = test system: Raji; assay: Antiproliferative activity against human Raji cells assessed as inhibition of cell viability measured for 6 to 7 days by cell titer glo assay; type: functional, cell-based; method in brief: as §2
[17] = test system: A549; assay: Effect on cell cycle distribution in human A549 cells assessed as increase in >4N DNA content at 2 to 5000 nM incubated for 24 to 72 hrs by flow cytometry based analysis; type: functional; settings: dose 2-5000 nM, time 24-72 hrs
[18] = test system: SW-620; assay: Antiproliferative activity against human SW620 cells assessed as inhibition of cell viability measured for 6 to 7 days by cell titer glo assay; type: functional, cell-based; method in brief: as §2
[19] = test system: CESS; assay: Antiproliferative activity against human CESS cells assessed as inhibition of cell viability measured for 6 to 7 days by cell titer glo assay; type: functional, cell-based; method in brief: as §1
[20] = test system: Jurkat; assay: Antiproliferative activity against human Jurkat cells assessed as inhibition of cell viability measured for 6 to 7 days by cell titer glo assay; type: functional, cell-based; method in brief: as §3
[21] = test system: HuT78; assay: Antiproliferative activity against human HuT78 cells assessed as inhibition of cell viability measured for 6 to 7 days by cell titer glo assay; type: functional, cell-based; method in brief: as §3
[22] = target: Aurora kinase B (Homo sapiens) (UniProt Q96GD4)
[23] = test system: MX1; assay: Antiproliferative activity against human MX1 cells assessed as inhibition of cell viability measured for 6 to 7 days by cell titer glo assay; type: functional, cell-based; method in brief: as §3
[24] = Toxicity in SCID nude mouse xenografted with human SW620 cells assessed as body weight loss at 25 to 100 mg/kg, ip administered once daily for 5 consecutive days with 2 days off scheduled for 3 cycles measured upto 60 days relative to control; type: organism-based, SW-620; settings: in vivo, 1440 h, dose 25-100 mg/kg, time 60 day
[25] = test system: CCRF-HSB-2; assay: Antiproliferative activity against human HSB-2 cells assessed as inhibition of cell viability measured for 6 to 7 days by cell titer glo assay; type: functional, cell-based; method in brief: as §3
[26] = Antiproliferative activity against human HS-Sultan cells assessed as inhibition of cell viability measured for 6 to 7 days by cell titer glo assay; type: functional, cell-based; method in brief: as §3
[27] = test system: MDA-MB-231; assay: Antiproliferative activity against human MDA-MB-231 cells assessed as inhibition of cell viability measured for 6 to 7 days by cell titer glo assay; type: functional, cell-based; method in brief: as §3
[28] = test system: LoVo; assay: Antiproliferative activity against human LoVo cells assessed as inhibition of cell viability measured for 6 to 7 days by cell titer glo assay; type: functional, cell-based; method in brief: as §3
[29] = test system: HeLa; assay: Antiproliferative activity against human HeLa cells assessed as inhibition of cell viability measured for 6 to 7 days by cell titer glo assay; type: functional, cell-based; method in brief: as §3
[30] = test system: THP-1; assay: Antiproliferative activity against human THP-1 cells assessed as inhibition of cell viability measured for 6 to 7 days by cell titer glo assay; type: functional, cell-based; method in brief: as §2
[31] = test system: DLD-1; assay: Antiproliferative activity against human DLD-1 cells assessed as inhibition of cell viability measured for 6 to 7 days by cell titer glo assay; type: functional, cell-based; method in brief: as §1
[32] = Antiproliferative activity against human PLB-985 cells assessed as inhibition of cell viability measured for 6 to 7 days by cell titer glo assay; type: functional, cell-based; method in brief: as §2
[33] = test system: PANC-1; assay: Antiproliferative activity against human PANC-1 cells assessed as inhibition of cell viability measured for 6 to 7 days by cell titer glo assay; type: functional, cell-based; method in brief: as §2
[34] = test system: ARH-77; assay: Antiproliferative activity against human ARH-77 cells assessed as inhibition of cell viability measured for 6 to 7 days by cell titer glo assay; type: functional, cell-based; method in brief: as §1
[35] = test system: JIYOYE; assay: Antiproliferative activity against human JIYOYE cells assessed as inhibition of cell viability measured for 6 to 7 days by cell titer glo assay; type: functional, cell-based; method in brief: as §3
[36] = test system: NALM-6; assay: Antiproliferative activity against human NALM-6 cells assessed as inhibition of cell viability measured for 6 to 7 days by cell titer glo assay; type: functional, cell-based; method in brief: as §3

Aurora kinase B (Homo sapiens), sequence (Q96GD4 whole entry): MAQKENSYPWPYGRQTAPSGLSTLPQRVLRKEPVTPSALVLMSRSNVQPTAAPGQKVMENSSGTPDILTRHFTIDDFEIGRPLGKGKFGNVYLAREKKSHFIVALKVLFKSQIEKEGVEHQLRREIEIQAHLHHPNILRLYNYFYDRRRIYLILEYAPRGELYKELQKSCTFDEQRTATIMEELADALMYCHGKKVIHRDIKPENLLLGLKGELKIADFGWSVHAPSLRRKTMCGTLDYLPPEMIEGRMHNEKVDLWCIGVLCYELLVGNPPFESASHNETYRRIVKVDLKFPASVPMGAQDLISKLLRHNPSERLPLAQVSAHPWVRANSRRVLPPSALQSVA

CCn1cc(-c2ccnc3[nH]c(-c4cccc(CN(C)C)c4)cc23)c(-c2ccc(NC(=O)N(C)C)cc2)n1 [GSK-1070916]
Activity [1]: Toxic | EC50 [2]: 33 nM | EC50 [3]: 77 nM | EC50 [4]: 6 nM | Activity [5]: Active | EC50 [6]: 6 nM | EC50 [7]: 92 nM | EC50 [8]: 5 nM | EC50 [9]: 10 nM | EC50 [10]: 9 nM | Activity [11]: Active | EC50 [12]: 11 nM | EC50 [13]: 4 nM | EC50 [14]: 11 nM | EC50 [15]: 11 nM | EC50 [16]: 3 nM | Activity [17]: Active | EC50 [18]: 8 nM | EC50 [19]: 5 nM | EC50 [20]: 3 nM | EC50 [21]: 14 nM | T1/2 [22]: > 8 h | EC50 [23]: 8 nM | Activity [24]: < 15% | EC50 [25]: 3 nM | EC50 [26]: 14 nM | EC50 [27]: 11 nM | EC50 [28]: 7 nM | EC50 [29]: 13 nM | EC50 [30]: 5 nM | EC50 [31]: 28 nM | EC50 [32]: 1 nM | EC50 [33]: 13 nM | EC50 [34]: 15 nM | EC50 [35]: 5 nM | EC50 [36]: 2 nM
